Assay results taken from ChEMBL document CHEMBL1145627, “E-ring-modified 7-oxyiminomethyl camptothecins: Synthesis and preliminary in vitro and in vivo biological evaluation” (Bioorg Med Chem Lett, 2008).

Columns and labels:
PANC-1 = experiment: Antitumor activity against human Panc1 cells xenografted athymic mouse assessed as inhibition of tumor volume at 400 mg/kg, po administered in q4dx4 schedule; format: functional
Outline: (§1)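 Human tumor xenografts (CoBa colon, MKN-28 gastric, Panc-1 pancreatic) grown subcutaneously in mice. Drug given orally on an intermittent q4dx4 schedule. Read-out is % tumor volume inhibition in treated versus control mice. Complete responses were scored as tumor disappearance lasting at least ten days.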

Mus musculus [1] = experiment: Toxicity in human CoBa cells xenografted athymic mouse assessed as survival at 50 mg/kg, iv administered in q4dx4 schedule; format: organism-based; set-up: dose 50 mg/kg, route intravenous; details: in vivo
Mus musculus [2] = experiment: Toxicity in human Panc1 cells xenografted athymic mouse assessed as survival at 400 mg/kg, po administered in q4dx4 schedule; format: organism-based, PANC-1; set-up: route oral; details: in vivo
Outline: (§2)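 Mice carried subcutaneous human tumor xenografts (CoBa, MKN-28 or Panc-1). They were dosed orally on an intermittent q4dx4 schedule, which was also used to set the maximum tolerated dose. Toxicity was scored as lethal toxicity, given as dead/treated mice. Drug-induced % body weight loss was also recorded.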

[3] = Antitumor activity against human CoBa cells xenografted in athymic mouse assessed as inhibition of tumor volume at 50 mg/kg, iv administered in q4dx4 schedule
HT-29 [4] = experiment: Antiproliferative activity against BCRP overexpressing mitoxantrone-resistant human HT29 cells after 1 hr of drug exposure measured after 72 hrs; format: functional, cell-based
Outline: (§3)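 Growth inhibition after 1-h drug exposure; IC50 is the concentration giving 50% reduction of cell growth versus untreated controls. Values are means ± SD from at least three experiments.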

HT-29 [5] = experiment: Resistant index, ratio of IC50 for BCRP overexpressing mitoxantrone-resistant human HT29 cells to IC50 for human HT29 cells; format: functional
Outline: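 Resistance index in HT29/mit, the BCRP-overexpressing subline. IC50 values come from the 1-h exposure growth inhibition assay, as 50% growth reduction versus untreated controls.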

HT-29 [6] = experiment: Antiproliferative activity against human HT29 cells after 1 hr of drug exposure measured after 72 hrs; format: functional, cell-based; outline: as §3
NCI-H460 [7] = experiment: Antiproliferative activity against human H460 cells after 2 hrs of drug exposure measured after 72 hrs; format: functional, cell-based
Outline: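 Growth inhibition with IC50 taken after 2-h drug exposure, as the concentration giving 50% reduction of cell growth versus untreated controls.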

NCI-H460 [8] = experiment: Antiproliferative activity against human H460 cells after 1 hr of drug exposure measured after 72 hrs; format: functional, cell-based; outline: as §3
[9] = Antitumor activity against human CoBa cells xenografted in athymic mouse assessed as inhibition of tumor volume at 2 mg/kg, po administered in q4dx4 schedule; format: functional; outline: as §1
Mus musculus [10] = experiment: Toxicity in human CoBa cells xenografted athymic mouse assessed as survival at 2 mg/kg, po administered in q4dx4 schedule; format: organism-based; set-up: dose 2 mg/kg, route oral; details: in vivo; outline: as §2
Mus musculus [11] = experiment: Toxicity in human CoBa cells xenografted athymic mouse assessed as loss of body weight at 2 mg/kg, po administered in q4dx4 schedule; format: organism-based; set-up: dose 2 mg/kg, route oral; details: in vivo
Outline: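 Mice bearing subcutaneous CoBa colon carcinoma were treated on a q4dx4 schedule, orally or, for CPT11, at 50 mg/kg. Body weight loss % is the loss induced by drug treatment.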

Compound | IC50 (HT-29 [4]) | Ratio IC50 (HT-29 [5]) | IC50 (HT-29 [6]) | IC50 (NCI-H460 [7]) | IC50 (NCI-H460 [8]) | other results
CC[C@@]1(O)OC(=O)c2c1cc1n(c2=O)Cc2c-1nc1ccccc1c2/C=N/OC(C)(C)C | – | – | – | – | – | LCK (PANC-1): 1.6; Activity (Mus musculus [1]): Non-toxic; Activity (Mus musculus [2]): Non-toxic; LCK [3]: 1.1
CC[C@@]1(O)C(=O)OCc2c1cc1n(c2=O)Cc2cc3c(CN(C)C)c(O)ccc3nc2-1 [TOPOTECAN] | 46300 nM | 34 | 1350 nM | – | – | –
CC[C@@]1(O)CC(=O)OCc2c1cc1n(c2=O)Cc2c-1nc1ccccc1c2/C=N/OC(C)(C)C | – | – | – | 1.8 nM | – | –
CC[C@@]1(O)C(=O)OCc2c1cc1n(c2=O)Cc2c-1nc1ccccc1c2/C=N/OCc1ccccc1 | 42 nM | 0.75 | 56 nM | – | 30 nM | –
CC[C@@]1(O)C(=O)OCc2c1cc1n(c2=O)Cc2c-1nc1ccccc1c2/C=N/OC(C)(C)C [GIMATECAN] | 70 nM | 1.2 | 56 nM | 15 nM | 20 nM | LCK [9]: 1.1; inhibition in vivo at 2 mg/kg ([9]; Homo sapiens, CoBa): 90%; Activity (Mus musculus [10]): Non-toxic; Activity (Mus musculus [11]): 18%
